Only some compounds are listed: those with a hit (about 3.1% of all), similar ones and a draw of the others.
Myeloid diff MLP: myeloid differentiation induction; ER-HoxA9 myeloid progenitors, lysozyme-GFP differentiation, flow cytometry; calls only at 10 µM; 360,000 compounds, 1% hits;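 active means normalized GFP-positive differentiation at or above the plate's own cutoff, the solvent-only control mean plus 3 SD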;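 further: cells exposed to compound for four days before flow analysis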
core dimer inh: blocks dimerization of HCV core protein; TR-FRET GST/Flag-core106 dimerization, 1536-well; 300,000 compounds, 0.33% hits; inhibition, % at 5 µM;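 active means inhibition above the mean of all tested compounds plus 3 SD, set per screening campaign, cut at about 45% in these data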
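System – GST-tagged and Flag-tagged HCV core protein residues 1-106 · Repeats – one well for each compound · Technique – TR-FRET 671 and 617 nm emission · Doses – one concentration, 5 µM, in 0.5% DMSO · Times – 4 h, 22.5 °C incubation · Also added – Eu donor and XL665 acceptor anti-tag antibodies · Measure – percent inhibition of core106 dimerization signal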
PP1 counter: PP1-alpha (human) inhibition in PP5 counter-screen; AID 2235; purified PP1alpha, OMFP fluorescence; inhibition, % at 6.7 µM; 320,000 compounds, 0.9% hits;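 active means inhibition above the mean inhibition of all tested compounds plus 3 SD, computed separately for each screening campaign, cut at about 15% in these data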
Target sequence (P62136 whole entry, looked up): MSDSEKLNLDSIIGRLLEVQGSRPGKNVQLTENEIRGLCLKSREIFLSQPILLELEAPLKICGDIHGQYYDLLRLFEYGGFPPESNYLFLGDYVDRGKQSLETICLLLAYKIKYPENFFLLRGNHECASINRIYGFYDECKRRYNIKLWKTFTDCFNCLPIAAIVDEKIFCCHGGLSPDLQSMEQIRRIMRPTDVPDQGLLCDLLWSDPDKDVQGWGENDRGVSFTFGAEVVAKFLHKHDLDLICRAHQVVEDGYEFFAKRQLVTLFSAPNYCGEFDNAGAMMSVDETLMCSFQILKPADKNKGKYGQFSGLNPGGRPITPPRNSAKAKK
NadD inh: NadD (S. aureus) enzyme inhibition; purified NadD enzyme, colorimetric absorbance read-out; inhibition, % at 20 µM; 360,000 compounds, 0.78% hits; AID 602399; in the data active means inhibition above about 26%
CTSL1 counter: blocks F. hepatica cathepsin L1 in PFM18AAP counter-screen | recombinant F. hepatica cathepsin L1, Z-Leu-Arg-MCA fluorescence | inhibition, % at 5.96 µM | 300,000 compounds, 0.49% hits | AID 1906;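 active means inhibition above the mean of all tested compounds plus 3 SD, set per screening campaign, cut at about 17% in these data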
PP5 primary: PP5 (human) phosphatase inhibition; P53041; purified PP5c, OMFP substrate fluorescence; inhibition, % at 6.7 µM; 320,000 compounds, 0.18% hits; AID 1987;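 active means inhibition above the campaign's mean inhibition across all tested compounds plus 3 SD, cut at about 9.5% in these data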
Each line names hits and unclear results; the compound was inactive in the other large screens.

CN1CCN(Cc2cc(COCc3ccccc3)c3cccnc3c2O)CC1	Myeloid diff MLP inconclusive, PP1 counter 22
Cc1c(CCC(=O)NCCCn2ccnc2)c(=O)oc2c(C)c3oc4c(c3cc12)CCCC4	Myeloid diff MLP active
CCOC(=O)c1c(C)[nH]c(C)c1C(=O)COC(=O)COc1ccc(Cl)c(C)c1	none (no result: core dimer inh, PP1 counter, CTSL1 counter, PP5 primary)
CC1CC(C)C[N+](=C2C=C(N3CCCC3)CC(C)(C)C2)C1 (centres undefined)	Myeloid diff MLP active (no result: core dimer inh, PP1 counter, CTSL1 counter, PP5 primary)
CC(C)(C)NC(=O)C1c2ccccc2OCC(=O)N1Cc1ccco1 (centres undefined)	none (no result: core dimer inh, PP1 counter, CTSL1 counter, PP5 primary)
C[N+](C)(CCOc1ccccc1)Cc1ccccc1	none (no result: core dimer inh, PP1 counter, CTSL1 counter, PP5 primary)
Cc1c(Cl)c(C(F)(F)F)nn1CC(=O)NCc1ccco1	none
COc1ccc(-c2cc3c(=O)n(CC(=O)NCCCN4CCC(Cc5ccccc5)CC4)ncn3n2)cc1	CTSL1 counter 20
NC(=O)NC(=O)CSc1nc(-c2ccccc2)c(-c2ccccc2)n1CC1CCCO1 (centres undefined)	CTSL1 counter 19.9
C[C@H](CO)N1C[C@H](C)[C@@H](CN(C)C(=O)Nc2ccc(C(F)(F)F)cc2)Oc2ccc(NC(=O)c3ccncc3)cc2C1=O	none (no result: core dimer inh, PP1 counter, CTSL1 counter, PP5 primary)
O=C(C#Cc1cccc([N+](=O)[O-])c1)c1ccccc1	CTSL1 counter 22
C=CCn1c(COc2ccc(CC)cc2)nnc1SC/C(O)=C(\C#N)c1nc2ccccc2[nH]1	core dimer inh 70.5
CCN(CC(=O)Nc1ccc2c(c1)OCCO2)C(=O)/C=C/c1ccc([N+](=O)[O-])cc1	none (no result: core dimer inh, CTSL1 counter)
Cn1c(=O)c2cc(NC(=O)Cc3ccccc3F)ccc2n1C/C=C/c1ccccc1	none (no result: core dimer inh, PP1 counter, CTSL1 counter, PP5 primary)
COc1ccc(/C=C2\SC(=S)N(CCCC(=O)N3CCCCC3CCO)C2=O)cc1 (centres undefined)	Myeloid diff MLP active
O=C(CN(c1cccc(Br)c1)S(=O)(=O)c1ccccc1)N/N=C/c1cc([N+](=O)[O-])ccc1O	PP1 counter 16, NadD inh 47
CC1=C(C(=O)N(C(C)C)C(C)C)CC(CC(=O)NCCCCc2ccccc2)C(=O)N1Cc1ccc(C(C)(C)C)cc1 (centres undefined)	Myeloid diff MLP active (no result: core dimer inh, PP1 counter, CTSL1 counter, PP5 primary)
CC(NC(=O)c1ccco1)C(=O)N1CCc2ccccc2C1 (centres undefined)	Myeloid diff MLP active
Cc1ccc(C(C)C)c(OCCCN(C)Cc2ccccc2)c1	none
COC/C=C/C1=CC2=CC(=O)C(C)(OC(=O)c3cnc4ccccc4n3)C(=O)C2=CN1CCc1c[nH]c2ccccc12 (centres undefined)	PP1 counter 17 (no result: Myeloid diff MLP, NadD inh)
CCOc1cc(/C=N/NC(N)=S)cc(Br)c1OCc1ccccc1C	none
CCNS(=O)(=O)c1ccc(CCC(=O)NCc2ccccn2)cc1	none
Cc1cnc(C(=O)N2CCc3c([nH]c4ccccc34)C2c2ccc(F)cc2)cn1 (centres undefined)	none
CCOc1ccc(NC(=O)CCNC(=O)Cn2ccc3ccccc3c2=O)cc1	none
CCC(=O)NC1=C(Nc2ccc(N)cc2)C(=O)c2ccccc2C1=O	Myeloid diff MLP active
CCOc1ccccc1CNn1nnnc1N	Myeloid diff MLP active
CCN(CC)c1ccc(/C=N/NC(=O)Cc2cccs2)c(O)c1	Myeloid diff MLP inconclusive, PP1 counter 16
CCOC(=O)/C=C1\CC(C(=O)OCC)Oc2ccccc21 (centres undefined)	none (no result: core dimer inh, PP1 counter, CTSL1 counter, PP5 primary)
CCOC(=O)N1CCN(C(=O)c2ccc3c(c2)N(C)C(=O)/C(=C\c2ccc(OCC)c(OC)c2)S3)CC1	Myeloid diff MLP inconclusive, CTSL1 counter 20.0
COc1cc(NC(=S)N2CCN(C(c3ccccc3)c3ccccc3)CC2)cc(OC)c1	Myeloid diff MLP active
Cc1ccc(S(=O)(=O)Nc2cc3c(C(=O)Nc4ccccc4)c(C)oc3c3ccccc23)cc1	core dimer inh 50
COc1ccc(C(=O)NCC(=O)OCc2nc(N)nc(Nc3ccccc3C)n2)cc1	none (no result: core dimer inh, CTSL1 counter)
O=C(Nc1nc(-c2ccco2)c(-c2ccco2)s1)C1CC(=O)N(c2ccc3c(c2)OCCO3)C1 (centres undefined)	NadD inh 71.6
CC(C)CNS(=O)(=O)c1ccc(CCC(=O)NCc2cccnc2)cc1	Myeloid diff MLP active
Nc1cccc(C2=Nc3cccc4cccc(c34)N2)c1	core dimer inh 72
CCOC(=O)C1=CCN(S(=O)(=O)c2cccc(Cl)c2)C1c1ccc(F)cc1 (centres undefined)	none (no result: core dimer inh, PP1 counter, CTSL1 counter, PP5 primary)
Cc1cc(C)cc(N(CCC#N)C(=O)CSc2ncnc3sccc23)c1	none (no result: core dimer inh, CTSL1 counter)
Cc1ccc(NC(=O)C2(C)CCN2C(=O)Cc2ccc(C(C)(C)C)cc2)cc1C (centres undefined)	none (no result: core dimer inh, PP1 counter, CTSL1 counter, PP5 primary)
COc1cccc(C2NC(=S)NC3=C2CCc2ccccc23)c1 (centres undefined)	none

Assay outcomes as filed in PubChem.
